≈ marks a conversion by molar mass, not a printed value.
What was measured:
Assay type in all cases: functional
Aspergillus flavus = assay: Antifungal activity against Aspergillus flavus after 16 to 18 hrs by serial dilution method; details: for MIC: Aspergillus flavus
Summary of the method: (§1)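 The test compound was dissolved in DMF and serially diluted. A standard drop of the prepared microbial culture was added to each dilution, and tubes were incubated at 37 °C for 16–18 h. MIC was taken as the highest dilution that stayed clear with no visible turbidity.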

[1] = test system: Trichophyton mentagrophytes; assay: Antifungal activity against Trichophyton mentagrophytes after 16 to 18 hrs by serial dilution method; details: for MIC: Trichophyton mentagrophytes
Aspergillus fumigatus = assay: Antifungal activity against Aspergillus fumigatus after 16 to 18 hrs by serial dilution method; details: for MIC: Aspergillus fumigatus
Escherichia coli = assay: Antibacterial activity against Escherichia coli after 16 to 18 hrs by serial dilution method; details: for MIC: Escherichia coli; summary of the method: as §1
Talaromyces marneffei = assay: Antifungal activity against Penicillium marneffei after 16 to 18 hrs by serial dilution method; details: for MIC: Talaromyces marneffei; summary of the method: as §1
Klebsiella pneumoniae = assay: Antibacterial activity against Klebsiella pneumoniae after 16 to 18 hrs by serial dilution method; details: for MIC: Klebsiella pneumoniae
Pseudomonas aeruginosa = assay: Antibacterial activity against Pseudomonas aeruginosa after 16 to 18 hrs by serial dilution method; details: for MIC: Pseudomonas aeruginosa; summary of the method: as §1
Staphylococcus aureus = assay: Antibacterial activity against Staphylococcus aureus after 16 to 18 hrs by serial dilution method; details: for MIC: Staphylococcus aureus; summary of the method: as §1

SMILES	inhibition zone (IZ) (Aspergillus flavus)	MIC (Aspergillus flavus)	inhibition zone (IZ) [1]	MIC [1]	inhibition zone (IZ) (Aspergillus fumigatus)	MIC (Aspergillus fumigatus)	inhibition zone (IZ) (Escherichia coli)	MIC (Escherichia coli)	inhibition zone (IZ) (Talaromyces marneffei)	MIC (Talaromyces marneffei)	inhibition zone (IZ) (Klebsiella pneumoniae)	MIC (Klebsiella pneumoniae)	inhibition zone (IZ) (Pseudomonas aeruginosa)	MIC (Pseudomonas aeruginosa)	inhibition zone (IZ) (Staphylococcus aureus)	MIC (Staphylococcus aureus)
Cc1cccc(OCc2ccccc2-c2nn(CNc3cc(C)ccc3Cl)c(=S)o2)c1	<10 mm	25 µg/mL (≈ 55.3 µM)	<10 mm	25 µg/mL (≈ 55.3 µM)	<10 mm	25 µg/mL (≈ 55.3 µM)	<10 mm	25 µg/mL (≈ 55.3 µM)	<10 mm	25 µg/mL (≈ 55.3 µM)	<10 mm	25 µg/mL (≈ 55.3 µM)	<10 mm	25 µg/mL (≈ 55.3 µM)	<10 mm	25 µg/mL (≈ 55.3 µM)
Cc1ccc(OCc2ccccc2-c2nn(CNc3cc(C)ccc3Cl)c(=S)o2)cc1	<10 mm	25 µg/mL (≈ 55.3 µM)	<10 mm	25 µg/mL (≈ 55.3 µM)	<10 mm	25 µg/mL (≈ 55.3 µM)	<10 mm	25 µg/mL (≈ 55.3 µM)	<10 mm	25 µg/mL (≈ 55.3 µM)	<10 mm	25 µg/mL (≈ 55.3 µM)	<10 mm	25 µg/mL (≈ 55.3 µM)	<10 mm	25 µg/mL (≈ 55.3 µM)
Cc1ccc(Cl)c(NCn2nc(-c3ccccc3COc3ccc(Cl)cc3)oc2=S)c1	<10 mm	25 µg/mL (≈ 52.9 µM)	<10 mm	25 µg/mL (≈ 52.9 µM)	<10 mm	25 µg/mL (≈ 52.9 µM)	<10 mm	25 µg/mL (≈ 52.9 µM)	<10 mm	25 µg/mL (≈ 52.9 µM)	<10 mm	25 µg/mL (≈ 52.9 µM)	<10 mm	25 µg/mL (≈ 52.9 µM)	<10 mm	25 µg/mL (≈ 52.9 µM)
CCSc1nnc(-c2ccccc2COc2ccccc2C)o1	<10 mm	25 µg/mL (≈ 76.6 µM)	<10 mm	25 µg/mL (≈ 76.6 µM)	<10 mm	25 µg/mL (≈ 76.6 µM)	<10 mm	25 µg/mL (≈ 76.6 µM)	<10 mm	25 µg/mL (≈ 76.6 µM)	<10 mm	25 µg/mL (≈ 76.6 µM)	<10 mm	25 µg/mL (≈ 76.6 µM)	<10 mm	25 µg/mL (≈ 76.6 µM)
CCSc1nnc(-c2ccccc2COc2cccc(C)c2)o1	<10 mm	25 µg/mL (≈ 76.6 µM)	<10 mm	25 µg/mL (≈ 76.6 µM)	<10 mm	25 µg/mL (≈ 76.6 µM)	<10 mm	25 µg/mL (≈ 76.6 µM)	<10 mm	25 µg/mL (≈ 76.6 µM)	<10 mm	25 µg/mL (≈ 76.6 µM)	<10 mm	25 µg/mL (≈ 76.6 µM)	<10 mm	25 µg/mL (≈ 76.6 µM)
CCSc1nnc(-c2ccccc2COc2ccc(C)cc2)o1	<10 mm	25 µg/mL (≈ 76.6 µM)	<10 mm	25 µg/mL (≈ 76.6 µM)	<10 mm	25 µg/mL (≈ 76.6 µM)	<10 mm	25 µg/mL (≈ 76.6 µM)	<10 mm	25 µg/mL (≈ 76.6 µM)	<10 mm	25 µg/mL (≈ 76.6 µM)	<10 mm	25 µg/mL (≈ 76.6 µM)	<10 mm	25 µg/mL (≈ 76.6 µM)
CCSc1nnc(-c2ccccc2COc2ccc(Cl)cc2)o1	<10 mm	25 µg/mL (≈ 72.1 µM)	<10 mm	25 µg/mL (≈ 72.1 µM)	<10 mm	25 µg/mL (≈ 72.1 µM)	<10 mm	25 µg/mL (≈ 72.1 µM)	<10 mm	25 µg/mL (≈ 72.1 µM)	<10 mm	25 µg/mL (≈ 72.1 µM)	<10 mm	25 µg/mL (≈ 72.1 µM)	<10 mm	25 µg/mL (≈ 72.1 µM)
Cc1ccccc1OCc1ccccc1-c1nnc(SCc2ccccc2)o1	<10 mm	25 µg/mL (≈ 64.4 µM)	<10 mm	25 µg/mL (≈ 64.4 µM)	<10 mm	25 µg/mL (≈ 64.4 µM)	<10 mm	25 µg/mL (≈ 64.4 µM)	<10 mm	25 µg/mL (≈ 64.4 µM)	<10 mm	25 µg/mL (≈ 64.4 µM)	<10 mm	25 µg/mL (≈ 64.4 µM)	<10 mm	25 µg/mL (≈ 64.4 µM)
Cc1cccc(OCc2ccccc2-c2nnc(SCc3ccccc3)o2)c1	<10 mm	25 µg/mL (≈ 64.4 µM)	<10 mm	25 µg/mL (≈ 64.4 µM)	<10 mm	25 µg/mL (≈ 64.4 µM)	<10 mm	25 µg/mL (≈ 64.4 µM)	<10 mm	25 µg/mL (≈ 64.4 µM)	<10 mm	25 µg/mL (≈ 64.4 µM)	<10 mm	25 µg/mL (≈ 64.4 µM)	<10 mm	25 µg/mL (≈ 64.4 µM)
Cc1cccc(OCc2ccccc2-c2nn(CNc3cccc(C(F)(F)F)c3)c(=S)o2)c1	16 mm	6.25 µg/mL (≈ 13.3 µM)	11 mm	12.5 µg/mL (≈ 26.5 µM)	16 mm	6.25 µg/mL (≈ 13.3 µM)	16 mm	6.25 µg/mL (≈ 13.3 µM)	11 mm	12.5 µg/mL (≈ 26.5 µM)	16 mm	6.25 µg/mL (≈ 13.3 µM)	16 mm	6.25 µg/mL (≈ 13.3 µM)	16 mm	6.25 µg/mL (≈ 13.3 µM)
Cc1ccc(OCc2ccccc2-c2nn(CNc3cccc(C(F)(F)F)c3)c(=S)o2)cc1	16 mm	6.25 µg/mL (≈ 13.3 µM)	16 mm	6.25 µg/mL (≈ 13.3 µM)	16 mm	6.25 µg/mL (≈ 13.3 µM)	16 mm	6.25 µg/mL (≈ 13.3 µM)	16 mm	6.25 µg/mL (≈ 13.3 µM)	16 mm	6.25 µg/mL (≈ 13.3 µM)	16 mm	6.25 µg/mL (≈ 13.3 µM)	16 mm	6.25 µg/mL (≈ 13.3 µM)
FC(F)(F)c1cccc(NCn2nc(-c3ccccc3COc3ccc(Cl)cc3)oc2=S)c1	16 mm	6.25 µg/mL (≈ 12.7 µM)	16 mm	6.25 µg/mL (≈ 12.7 µM)	16 mm	6.25 µg/mL (≈ 12.7 µM)	16 mm	6.25 µg/mL (≈ 12.7 µM)	16 mm	6.25 µg/mL (≈ 12.7 µM)	16 mm	6.25 µg/mL (≈ 12.7 µM)	16 mm	6.25 µg/mL (≈ 12.7 µM)	16 mm	6.25 µg/mL (≈ 12.7 µM)
Cc1ccccc1OCc1ccccc1-c1nn(CNc2ccc(Cl)cc2C(=O)C(F)(F)F)c(=S)o1	<10 mm	25 µg/mL (≈ 46.8 µM)	<10 mm	25 µg/mL (≈ 46.8 µM)	<10 mm	25 µg/mL (≈ 46.8 µM)	<10 mm	25 µg/mL (≈ 46.8 µM)	<10 mm	25 µg/mL (≈ 46.8 µM)	<10 mm	25 µg/mL (≈ 46.8 µM)	<10 mm	25 µg/mL (≈ 46.8 µM)	<10 mm	25 µg/mL (≈ 46.8 µM)
Cc1cccc(OCc2ccccc2-c2nn(CNc3ccc(Cl)cc3C(=O)C(F)(F)F)c(=S)o2)c1	<10 mm	25 µg/mL (≈ 46.8 µM)	<10 mm	25 µg/mL (≈ 46.8 µM)	<10 mm	25 µg/mL (≈ 46.8 µM)	<10 mm	25 µg/mL (≈ 46.8 µM)	<10 mm	25 µg/mL (≈ 46.8 µM)	<10 mm	25 µg/mL (≈ 46.8 µM)	<10 mm	25 µg/mL (≈ 46.8 µM)	<10 mm	25 µg/mL (≈ 46.8 µM)
Cc1ccc(OCc2ccccc2-c2nn(CNc3ccc(Cl)cc3C(=O)C(F)(F)F)c(=S)o2)cc1	<10 mm	25 µg/mL (≈ 46.8 µM)	<10 mm	25 µg/mL (≈ 46.8 µM)	<10 mm	25 µg/mL (≈ 46.8 µM)	<10 mm	25 µg/mL (≈ 46.8 µM)	<10 mm	25 µg/mL (≈ 46.8 µM)	<10 mm	25 µg/mL (≈ 46.8 µM)	<10 mm	25 µg/mL (≈ 46.8 µM)	<10 mm	25 µg/mL (≈ 46.8 µM)
O=C(c1cc(Cl)ccc1NCn1nc(-c2ccccc2COc2ccc(Cl)cc2)oc1=S)C(F)(F)F	<10 mm	25 µg/mL (≈ 45.1 µM)	<10 mm	25 µg/mL (≈ 45.1 µM)	<10 mm	25 µg/mL (≈ 45.1 µM)	<10 mm	25 µg/mL (≈ 45.1 µM)	<10 mm	25 µg/mL (≈ 45.1 µM)	<10 mm	25 µg/mL (≈ 45.1 µM)	<10 mm	25 µg/mL (≈ 45.1 µM)	<10 mm	25 µg/mL (≈ 45.1 µM)
Cc1ccc(Cl)c(NCn2nc(-c3ccccc3COc3ccccc3C)oc2=S)c1	<10 mm	25 µg/mL (≈ 55.3 µM)	<10 mm	25 µg/mL (≈ 55.3 µM)	<10 mm	25 µg/mL (≈ 55.3 µM)	<10 mm	25 µg/mL (≈ 55.3 µM)	<10 mm	25 µg/mL (≈ 55.3 µM)	<10 mm	25 µg/mL (≈ 55.3 µM)	<10 mm	25 µg/mL (≈ 55.3 µM)	<10 mm	25 µg/mL (≈ 55.3 µM)

Reference: ChEMBL document CHEMBL1275272, “Synthesis, characterization and antimicrobial activity of some disubstituted 1,3,4-oxadiazoles carrying 2-(aryloxymethyl)phenyl moiety” (2010)
